Experiment [1] addresses Protein kinase C gamma type (Homo sapiens) (UniProt P05129). Kind of experiment: Inhibition of PKCG at 1 uM in presence of 10 uM ATP by Select Screen kinase assay relative to untreated control. In short, it runs like this: (§1)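 Commercial SelectScreen profiling panel of 220 purified kinases. Each kinase was tested at a single inhibitor concentration of 1 μM, and activity was expressed as percent inhibition.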

The test system of experiment [2] is Serine/threonine-protein kinase B-raf (Homo sapiens), P15056 [V600E]. Kind of experiment: Inhibition of BRAF V599E mutant at 1 uM in presence of 100 uM ATP by Select Screen kinase assay relative to untreated control. In short, it runs like this:
(§2)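 Single-point screen at 1 μM against a panel of 220 purified kinases, run by Invitrogen staff as a SelectScreen profiling service. Read-out is percent inhibition of kinase activity.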

In experiment [3] the target is Tyrosine-protein kinase Srms (Homo sapiens) (UniProt Q9H3Y6). Put plainly: Inhibition of SRMS at 1 uM in presence of 10 uM ATP by Select Screen kinase assay relative to untreated control. The essentials:
as §1

Experiment [4] has as its target T1, Testis-specific serine/threonine-protein kinase 1 (Homo sapiens) (UniProt Q9BXA7).
T1 sequence (whole entry): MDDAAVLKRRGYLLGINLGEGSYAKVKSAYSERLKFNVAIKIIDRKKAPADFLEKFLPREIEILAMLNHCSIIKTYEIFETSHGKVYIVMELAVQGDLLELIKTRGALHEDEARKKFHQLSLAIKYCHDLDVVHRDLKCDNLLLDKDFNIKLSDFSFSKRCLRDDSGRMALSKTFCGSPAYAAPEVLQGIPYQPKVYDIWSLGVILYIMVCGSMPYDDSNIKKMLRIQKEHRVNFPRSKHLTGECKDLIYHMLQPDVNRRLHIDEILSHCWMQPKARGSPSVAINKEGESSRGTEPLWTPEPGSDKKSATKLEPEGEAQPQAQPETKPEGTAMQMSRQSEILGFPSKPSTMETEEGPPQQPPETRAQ
Kind of experiment: Inhibition of STK22D at 1 uM in presence of 10 uM ATP by Select Screen kinase assay relative to untreated control. In short, it runs like this: as §1

Experiment [5] addresses T2, Serine/threonine-protein kinase TAO2 (Homo sapiens) (UniProt Q9UL54).
T2 sequence (whole entry): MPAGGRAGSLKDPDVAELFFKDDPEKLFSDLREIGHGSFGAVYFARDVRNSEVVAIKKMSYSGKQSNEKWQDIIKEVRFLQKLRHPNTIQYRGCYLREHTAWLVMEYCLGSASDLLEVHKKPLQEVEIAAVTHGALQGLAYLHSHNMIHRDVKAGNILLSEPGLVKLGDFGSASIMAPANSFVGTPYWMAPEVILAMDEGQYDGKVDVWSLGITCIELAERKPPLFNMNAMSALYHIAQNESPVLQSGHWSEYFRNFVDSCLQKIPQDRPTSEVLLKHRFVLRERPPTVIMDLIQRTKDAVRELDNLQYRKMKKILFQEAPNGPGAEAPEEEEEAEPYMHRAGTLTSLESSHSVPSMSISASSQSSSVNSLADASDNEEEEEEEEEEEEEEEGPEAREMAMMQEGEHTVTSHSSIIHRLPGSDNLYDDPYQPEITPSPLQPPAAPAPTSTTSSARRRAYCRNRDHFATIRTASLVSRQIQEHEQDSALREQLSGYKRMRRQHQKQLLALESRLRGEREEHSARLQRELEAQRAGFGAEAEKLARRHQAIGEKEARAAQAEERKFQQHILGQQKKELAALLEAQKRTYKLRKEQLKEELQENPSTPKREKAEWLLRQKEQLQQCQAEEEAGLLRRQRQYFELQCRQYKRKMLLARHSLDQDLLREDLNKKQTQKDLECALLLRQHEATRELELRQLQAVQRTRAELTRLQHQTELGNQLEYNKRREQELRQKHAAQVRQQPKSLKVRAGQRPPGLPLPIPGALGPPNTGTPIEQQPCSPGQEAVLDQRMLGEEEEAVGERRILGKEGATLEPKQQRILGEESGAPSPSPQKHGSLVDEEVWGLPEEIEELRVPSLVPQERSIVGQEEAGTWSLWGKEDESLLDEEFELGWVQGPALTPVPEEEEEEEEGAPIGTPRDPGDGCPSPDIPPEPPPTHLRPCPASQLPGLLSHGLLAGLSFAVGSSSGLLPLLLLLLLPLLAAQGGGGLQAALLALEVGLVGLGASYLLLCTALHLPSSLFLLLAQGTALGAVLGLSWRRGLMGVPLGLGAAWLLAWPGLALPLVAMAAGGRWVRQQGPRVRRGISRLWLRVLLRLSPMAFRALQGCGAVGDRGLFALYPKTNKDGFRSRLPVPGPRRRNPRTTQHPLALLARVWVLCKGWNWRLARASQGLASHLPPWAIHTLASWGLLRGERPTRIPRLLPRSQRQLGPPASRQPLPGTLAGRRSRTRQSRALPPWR
Put plainly: Inhibition of TAOK2 at 1 uM in presence of 10 uM ATP by Select Screen kinase assay relative to untreated control. In short, it runs like this:
as §1

Experiment [6] deals with Tyrosine-protein kinase Yes (Homo sapiens) (UniProt P07947). Put plainly: Inhibition of YES1 at 1 uM in presence of 10 uM ATP by Select Screen kinase assay relative to untreated control. The essentials: as §1
Experiment [7] concerns the target Calcium/calmodulin-dependent protein kinase type II subunit alpha (Homo sapiens) (UniProt Q9UQM7). Put plainly: Inhibition of CAMK2A at 1 uM in presence of 10 uM ATP by Select Screen kinase assay relative to untreated control. In short, it runs like this: as §2
In experiment [8] the target is Fibroblast growth factor receptor 2 (Homo sapiens) (UniProt P21802). Kind of experiment: Inhibition of FGFR2 at 1 uM in presence of 10 uM ATP by Select Screen kinase assay relative to untreated control. In short, it runs like this: (§3)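 Single-concentration profiling at 1 μM against a panel of 220 purified kinases, run as an outsourced SelectScreen kinase profiling service. Activity is expressed as percent inhibition.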
Fibroblast growth factor receptor 2 (Homo sapiens), sequence (P21802 22-821 limits assumed): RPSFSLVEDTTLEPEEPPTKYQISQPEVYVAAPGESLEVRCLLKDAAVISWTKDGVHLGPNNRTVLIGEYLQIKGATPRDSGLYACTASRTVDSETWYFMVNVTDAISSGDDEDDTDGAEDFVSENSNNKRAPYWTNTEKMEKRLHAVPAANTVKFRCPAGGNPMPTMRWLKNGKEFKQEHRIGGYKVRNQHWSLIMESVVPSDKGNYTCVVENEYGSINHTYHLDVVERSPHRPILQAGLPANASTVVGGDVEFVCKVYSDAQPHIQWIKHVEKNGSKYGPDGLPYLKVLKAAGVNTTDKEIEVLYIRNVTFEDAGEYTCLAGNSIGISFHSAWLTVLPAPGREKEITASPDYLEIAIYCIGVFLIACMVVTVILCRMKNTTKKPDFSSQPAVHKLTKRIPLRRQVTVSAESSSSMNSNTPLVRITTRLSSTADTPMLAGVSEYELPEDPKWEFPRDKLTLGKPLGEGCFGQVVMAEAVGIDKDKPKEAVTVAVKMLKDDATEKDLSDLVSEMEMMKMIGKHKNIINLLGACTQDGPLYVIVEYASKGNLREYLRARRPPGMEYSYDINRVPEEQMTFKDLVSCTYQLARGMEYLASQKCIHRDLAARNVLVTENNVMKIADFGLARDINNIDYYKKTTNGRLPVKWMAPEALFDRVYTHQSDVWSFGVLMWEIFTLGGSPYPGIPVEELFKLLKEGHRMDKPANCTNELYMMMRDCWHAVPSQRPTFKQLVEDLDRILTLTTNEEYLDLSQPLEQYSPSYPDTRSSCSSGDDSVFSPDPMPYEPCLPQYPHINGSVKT

Experiment [9] deals with Fibroblast growth factor receptor 3 (Homo sapiens) (UniProt P22607). Put plainly: Inhibition of FGFR3 at 1 uM in presence of 10 uM ATP by Select Screen kinase assay relative to untreated control. In short, it runs like this:
as §3

The target in experiment [10] is Hepatocyte growth factor receptor (Homo sapiens) (UniProt P08581). Put plainly: Inhibition of MET at 1 uM in presence of 10 uM ATP by Select Screen kinase assay relative to untreated control. In short, it runs like this:
as §3

For experiment [11], the target named is Serine/threonine-protein kinase Nek4 (Homo sapiens) (UniProt P51957). Put plainly: Inhibition of NEK4 at 1 uM in presence of 100 uM ATP by Select Screen kinase assay relative to untreated control. In short, it runs like this:
as §3

Experiment [12] has as its target Serine/threonine-protein kinase Nek6 (Homo sapiens) (UniProt Q9HC98). Kind of experiment: Inhibition of NEK6 at 1 uM in presence of 10 uM ATP by Select Screen kinase assay relative to untreated control. The essentials: as §1
Experiment [13] has as its target Serine/threonine-protein kinase PAK 2 (Homo sapiens) (UniProt Q13177). Kind of experiment: Inhibition of PAK2 at 1 uM in presence of 10 uM ATP by Select Screen kinase assay relative to untreated control. In short, it runs like this: as §1
Experiment [14] deals with Serine/threonine-protein kinase PLK1 (Homo sapiens) (UniProt P53350). Kind of experiment: Inhibition of PLK1 at 1 uM in presence of 10 uM ATP by Select Screen kinase assay relative to untreated control. The essentials:
as §1

Serine/threonine-protein kinase B-raf (Homo sapiens), P15056 [V600E], sequence (P15056 whole entry V600E): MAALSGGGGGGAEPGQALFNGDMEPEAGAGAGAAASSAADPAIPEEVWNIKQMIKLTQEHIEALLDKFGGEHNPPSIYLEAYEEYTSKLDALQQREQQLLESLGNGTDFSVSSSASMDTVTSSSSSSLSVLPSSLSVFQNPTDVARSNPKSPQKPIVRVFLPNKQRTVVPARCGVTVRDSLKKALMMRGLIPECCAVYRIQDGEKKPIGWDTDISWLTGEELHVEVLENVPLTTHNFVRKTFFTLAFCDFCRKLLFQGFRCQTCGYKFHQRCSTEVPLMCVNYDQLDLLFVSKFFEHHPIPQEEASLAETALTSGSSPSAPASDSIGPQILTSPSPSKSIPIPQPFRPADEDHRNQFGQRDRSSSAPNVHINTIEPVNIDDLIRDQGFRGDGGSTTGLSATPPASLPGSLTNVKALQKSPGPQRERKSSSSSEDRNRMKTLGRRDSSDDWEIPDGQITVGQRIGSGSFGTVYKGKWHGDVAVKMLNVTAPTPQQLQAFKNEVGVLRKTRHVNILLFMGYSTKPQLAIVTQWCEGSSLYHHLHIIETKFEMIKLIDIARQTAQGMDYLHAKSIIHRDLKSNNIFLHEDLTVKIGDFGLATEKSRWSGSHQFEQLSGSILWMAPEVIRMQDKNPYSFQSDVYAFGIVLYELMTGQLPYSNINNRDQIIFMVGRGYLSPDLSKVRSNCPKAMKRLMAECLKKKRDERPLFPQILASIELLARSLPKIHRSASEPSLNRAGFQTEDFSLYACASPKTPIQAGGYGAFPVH
Hepatocyte growth factor receptor (Homo sapiens), sequence (P08581 whole entry): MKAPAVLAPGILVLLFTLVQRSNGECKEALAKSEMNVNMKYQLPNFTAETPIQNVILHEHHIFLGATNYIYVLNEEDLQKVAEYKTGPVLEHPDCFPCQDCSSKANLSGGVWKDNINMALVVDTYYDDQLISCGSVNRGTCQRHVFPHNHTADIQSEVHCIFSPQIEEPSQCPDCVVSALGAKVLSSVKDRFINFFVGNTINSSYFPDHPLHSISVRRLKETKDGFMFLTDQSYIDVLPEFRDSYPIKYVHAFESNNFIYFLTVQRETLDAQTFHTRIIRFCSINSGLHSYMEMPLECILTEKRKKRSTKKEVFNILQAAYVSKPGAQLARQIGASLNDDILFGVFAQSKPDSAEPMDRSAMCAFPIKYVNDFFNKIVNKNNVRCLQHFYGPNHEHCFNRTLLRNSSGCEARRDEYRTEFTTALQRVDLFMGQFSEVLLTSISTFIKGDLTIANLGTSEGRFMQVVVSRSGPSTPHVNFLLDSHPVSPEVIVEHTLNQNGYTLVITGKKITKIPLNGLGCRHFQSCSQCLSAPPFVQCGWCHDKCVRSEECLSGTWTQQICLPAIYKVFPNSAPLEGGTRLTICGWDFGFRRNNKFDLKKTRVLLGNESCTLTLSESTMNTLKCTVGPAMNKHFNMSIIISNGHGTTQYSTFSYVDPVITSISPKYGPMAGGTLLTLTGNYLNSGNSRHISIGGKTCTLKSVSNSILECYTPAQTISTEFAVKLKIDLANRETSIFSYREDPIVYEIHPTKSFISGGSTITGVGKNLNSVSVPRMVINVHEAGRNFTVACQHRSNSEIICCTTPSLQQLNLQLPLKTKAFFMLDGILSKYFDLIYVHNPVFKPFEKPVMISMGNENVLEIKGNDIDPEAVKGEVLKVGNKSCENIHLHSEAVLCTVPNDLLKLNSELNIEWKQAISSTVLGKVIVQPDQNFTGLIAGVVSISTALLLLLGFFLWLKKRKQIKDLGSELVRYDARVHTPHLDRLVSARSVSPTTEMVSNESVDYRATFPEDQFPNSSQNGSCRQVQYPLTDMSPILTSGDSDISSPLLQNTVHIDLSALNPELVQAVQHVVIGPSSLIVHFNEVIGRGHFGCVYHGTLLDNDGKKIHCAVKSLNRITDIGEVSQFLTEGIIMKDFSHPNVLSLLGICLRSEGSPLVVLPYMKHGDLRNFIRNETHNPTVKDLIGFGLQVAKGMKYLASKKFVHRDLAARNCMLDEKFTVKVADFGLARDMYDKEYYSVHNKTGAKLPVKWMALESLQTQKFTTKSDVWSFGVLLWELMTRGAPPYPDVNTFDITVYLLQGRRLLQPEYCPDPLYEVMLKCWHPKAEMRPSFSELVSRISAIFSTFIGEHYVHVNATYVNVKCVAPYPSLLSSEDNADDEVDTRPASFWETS
Serine/threonine-protein kinase PLK1 (Homo sapiens), sequence (P53350 whole entry): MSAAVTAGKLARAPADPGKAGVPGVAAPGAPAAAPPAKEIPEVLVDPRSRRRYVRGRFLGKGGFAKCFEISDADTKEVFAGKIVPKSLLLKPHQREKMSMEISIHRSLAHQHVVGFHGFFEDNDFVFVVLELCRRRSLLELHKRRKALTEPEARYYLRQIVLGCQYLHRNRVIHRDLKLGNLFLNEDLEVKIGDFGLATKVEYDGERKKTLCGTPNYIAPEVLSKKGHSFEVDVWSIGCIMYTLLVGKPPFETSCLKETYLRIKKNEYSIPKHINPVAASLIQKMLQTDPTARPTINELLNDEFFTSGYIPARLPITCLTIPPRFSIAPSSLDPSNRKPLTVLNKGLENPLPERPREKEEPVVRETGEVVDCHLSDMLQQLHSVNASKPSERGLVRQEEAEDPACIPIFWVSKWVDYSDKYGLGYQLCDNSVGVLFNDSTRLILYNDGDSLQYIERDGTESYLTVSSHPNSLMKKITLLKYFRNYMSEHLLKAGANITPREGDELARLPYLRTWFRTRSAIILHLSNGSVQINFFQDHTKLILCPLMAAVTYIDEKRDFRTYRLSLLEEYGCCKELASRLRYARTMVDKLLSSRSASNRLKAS
Serine/threonine-protein kinase Nek4 (Homo sapiens), sequence (P51957 whole entry, looked up): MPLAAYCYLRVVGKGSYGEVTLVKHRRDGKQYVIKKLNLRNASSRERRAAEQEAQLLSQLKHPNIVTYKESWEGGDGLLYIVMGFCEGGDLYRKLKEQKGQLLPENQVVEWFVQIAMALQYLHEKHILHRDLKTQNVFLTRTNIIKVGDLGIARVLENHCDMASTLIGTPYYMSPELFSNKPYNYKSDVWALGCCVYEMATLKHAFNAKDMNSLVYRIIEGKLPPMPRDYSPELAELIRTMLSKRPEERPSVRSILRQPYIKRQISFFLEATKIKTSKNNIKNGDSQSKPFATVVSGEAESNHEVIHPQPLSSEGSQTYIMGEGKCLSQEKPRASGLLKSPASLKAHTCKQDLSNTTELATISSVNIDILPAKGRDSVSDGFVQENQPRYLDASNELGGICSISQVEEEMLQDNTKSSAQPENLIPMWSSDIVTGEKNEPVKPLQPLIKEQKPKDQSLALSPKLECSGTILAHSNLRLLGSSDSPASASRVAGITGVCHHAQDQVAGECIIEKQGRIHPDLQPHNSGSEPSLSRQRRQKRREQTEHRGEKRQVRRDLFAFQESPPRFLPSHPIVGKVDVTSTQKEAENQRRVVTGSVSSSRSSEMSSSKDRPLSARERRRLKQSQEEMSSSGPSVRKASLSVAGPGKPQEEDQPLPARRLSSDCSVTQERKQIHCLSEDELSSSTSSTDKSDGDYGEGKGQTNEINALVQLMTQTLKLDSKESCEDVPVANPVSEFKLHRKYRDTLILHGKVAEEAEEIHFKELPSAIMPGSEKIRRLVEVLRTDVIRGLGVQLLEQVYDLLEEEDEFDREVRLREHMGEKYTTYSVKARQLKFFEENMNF

The inhibition is the relative decrease from the control value, in per cent. As to `COc1ccccc1N1CCN(c2ncnc3[nH]nc(Br)c23)CC1`, the inhibition was 28% in experiment [1]; 9% in experiment [2]; 7% in experiment [3]; 21% in experiment [4]; 2% in experiment [5]; 20% in experiment [6]. Moreover, the inhibition came to 16% in [7]; 12% in [8]; 23% in [9]; 8% in experiment [10]; 10% in [11]; 10% in experiment [12]. Besides, the results for the inhibition in experiment [13] and in experiment [14] were 9% and 12%, respectively.

On to `Cc1n[nH]c2ccc(-c3cncc(OC[C@@H](N)Cc4c[nH]c5ccccc45)c3)cc12`, for which the inhibition in experiment [1] is 108%; in experiment [2] it was 45%; in [3], -1%; in [4], 71%; in experiment [5] it was 35%; in [6], 20%. Besides, the inhibition in experiment [7] was 80%; in [8] it was 3%; in experiment [9], -1%; in experiment [10] it was 12%; in [11] it was 41%; in experiment [12], 3%. Besides, the values for the inhibition in experiment [13] and in experiment [14] were 55% and 1%, respectively.

In the case of `O=C(NCCCNc1nc(Nc2cccc(NC(=O)N3CCCC3)c2)ncc1I)c1cccs1`, the inhibition in experiment [1] worked out at 58%; in [2], 52%; in experiment [3], 10%; in [4], 69%; in experiment [5], 82%; in experiment [6], 36%. Moreover, the inhibition was 79% in experiment [7]; 51% in [8]; 43% in [9]; 11% in experiment [10]; 24% in experiment [11]; 9% in experiment [12]. Besides, the figures for the inhibition in [13] and in experiment [14] were 5% and 14%, respectively.
